pEC50: −log10 of the molar value. Calls of active or inactive are those of the source. No cut-off for these calls is given here.
What was measured:
[1] = tested on: INS1; test: Protection against tunicamycin induced endoplasmic reticulum stress in rat INS-1 cells assessed as increase in cell viability after 3 days by CellTiter-Glo assay relative to control; assay type: functional
Outline: (§1)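 INS-1 cells at 3×10^3/well (384-well) co-treated with Tm 0.1 µg/mL and compound for 72 h; CellTiter-Glo ATP luminescence. Activity is % rescue, with Tm alone = 0% and DMSO without Tm = 100%. EC50 from ten 2-fold serial dilutions by curve fit; triplicate.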

[2] = tested on: INS1; test: Protection against tunicamycin induced endoplasmic reticulum stress in rat INS-1 cells assessed as increase in cell viability after 3 days by CellTiter-Glo assay; assay type: functional, cell-based; conditions: INS1, 72 h; outline: as §1
[3] = tested on: INS1; test: Protection against tunicamycin induced endoplasmic reticulum stress in rat INS-1 cells assessed as increase in cell viability at 5 uM after 72 hrs by CellTiter-Glo assay; assay type: functional, cell-based
[4] = tested on: INS1; test: Protection against tunicamycin induced endoplasmic reticulum stress in rat INS-1 cells assessed as increase in cell viability at 30 uM after 72 hrs by CellTiter-Glo assay; assay type: functional, cell-based

| Structure (SMILES) | %max [1] | pEC50 [2] | Activity [3] | Activity [4] |
| --- | --- | --- | --- | --- |
| OC[C@@H]1CCCN1c1nc(NCCc2ccccc2Cl)c2ccccc2n1 | 50.6% | 5.84 |  |  |
| OC[C@@H]1CCCN1c1nc(NCCc2ccccc2)c2ccccc2n1 | 54.4% | 6.32 |  |  |
| COc1ccc(CNc2nc(N3CCC[C@H]3CO)nc3ccccc23)cc1OC | 44.9% | 5.73 |  |  |
| COc1ccccc1CCNc1nc(N2CCC[C@H]2CO)nc2ccccc12 | 56.6% | 5.45 |  |  |
| OC[C@@H]1CCCN1c1nc(NCCc2ccccc2F)c2ccccc2n1 | 52.5% | 5.77 |  |  |
| COc1cccc(CCNc2nc(N3CCC[C@H]3CO)nc3ccccc23)c1 | 54.9% | 5.82 |  |  |
| OC[C@@H]1CCCN1c1nc(NCCc2ccccc2Br)c2ccccc2n1 | 39% | 5.73 |  |  |
| OC[C@@H]1CCCN1c1nc(NCCc2ccc(F)cc2)c2ccccc2n1 | 56.2% | 5.67 |  |  |
| OC[C@@H]1CCCN1c1nc(NCCc2ccc(Cl)cc2)c2ccccc2n1 | 57.3% | 6.29 |  |  |
| OC[C@@H]1CCCN1c1nc(NCCc2cccc(F)c2)c2ccccc2n1 | 51.3% | 5.94 |  |  |
| COc1ccc(CNc2nc(N3CCCCC3CO)nc3ccccc23)cc1OC (configuration not stated) | 69.4% | 5.44 |  |  |
| OC[C@@H]1CCCN1c1nc(NCCc2ccc(Br)cc2)c2ccccc2n1 | 44.1% | 6.19 |  |  |
| OCC1CCCCN1c1nc(NCc2ccccc2)c2ccccc2n1 (configuration not stated) | 56.4% | 6.64 |  |  |
| Cc1ccc(CCNc2nc(N3CCC[C@H]3CO)nc3ccccc23)cc1 | 34.2% | 6.18 |  |  |
| OC[C@@H]1CCCN1c1nc(NCCc2cccc(Br)c2)c2ccccc2n1 | 53.2% | 6.11 |  |  |
| COc1ccc(CNc2nc(N3CCC[C@H]3CO)nc3ccccc23)cc1 | 57.2% | 5.39 |  |  |
| OCC1CCCCN1c1nc(NCc2ccc(Cl)cc2)c2ccccc2n1 (configuration not stated) | 54.7% | 6.68 |  |  |
| OC[C@@H]1CCCN1c1nc(NCCc2cccc(Cl)c2)c2ccccc2n1 | 51.5% | 5.98 |  |  |

| Structure (SMILES) | %max [1] | pEC50 [2] | Activity [3] | Activity [4] |
| --- | --- | --- | --- | --- |
| COc1ccc(CNc2nc(N3CCCC[C@@H]3CO)nc3ccccc23)cc1 |  |  | Active |  |
| COc1ccc(CNc2nc(N3CCCC[C@H]3CO)nc3ccccc23)cc1 |  |  | Active |  |
| Nc1nnc(Sc2cc(-n3cccc3)c(Cl)cc2[N+](=O)[O-])[nH]1 |  |  |  | Active |
| OCC1CCCCN1c1nc(NCCc2ccccc2Br)c2ccccc2n1 (racemic) | 44.2% | 5.85 |  |  |
| OCC1CCCCN1c1nc(NCCc2ccc(F)cc2)c2ccccc2n1 (racemic) | 47.5% | 6.51 |  |  |
| Cc1ccc(CCNc2nc(N3CCCCC3CO)nc3ccccc23)cc1 (racemic) | 33.6% | 6.85 |  |  |
| OCC1CCCCN1c1nc(NCCc2ccc(Cl)cc2)c2ccccc2n1 (racemic) | 57.6% | 6.77 |  |  |
| OCC1CCCCN1c1nc(NCCc2ccccc2F)c2ccccc2n1 (racemic) | 60.3% | 5.84 |  |  |
| OCC1CCCCN1c1nc(NCCc2ccccc2)c2ccccc2n1 (racemic) | 55.7% | 6.44 |  |  |
| COc1cccc(CCNc2nc(N3CCCCC3CO)nc3ccccc23)c1 (racemic) | 69.2% | 5.59 |  |  |
| OCC1CCCCN1c1nc(NCCc2cccc(Br)c2)c2ccccc2n1 (racemic) | 51.7% | 6.11 |  |  |
| OCC1CCCCN1c1nc(NCCc2cccc(Cl)c2)c2ccccc2n1 (racemic) | 46.2% | 6.10 |  |  |
| OCC1CCCCN1c1nc(NCCc2cccc(F)c2)c2ccccc2n1 (racemic) | 57.3% | 5.73 |  |  |
| OCC1CCCCN1c1nc(NCCc2ccc(Br)cc2)c2ccccc2n1 (racemic) | 52.8% | 6.47 |  |  |
| COc1ccc(CCNc2nc(N3CCCCC3CO)nc3ccccc23)cc1 (racemic) | 58.6% | 6.51 |  |  |
| OCC1CCCCN1c1nc(NCCc2ccccc2Cl)c2ccccc2n1 (racemic) | 51.4% | 6.33 |  |  |
| COc1ccccc1CCNc1nc(N2CCCCC2CO)nc2ccccc12 (racemic) | 46.9% | 5.80 |  |  |

Source: ChEMBL document CHEMBL4428057, “Discovery, Synthesis, and Evaluation of 2,4-Diaminoquinazolines as a Novel Class of Pancreatic β-Cell-Protective Agents against Endoplasmic Reticulum (ER) Stress” (J Med Chem, 2016)
